Insulin prom inh: TRM-6 insulin promoter activity inhibition; TRM-6 cells (human fetal islet line), insulin promoter-eGFP reporter, imaging; reporter expression induced with tamoxifen; inhibition, % at 2 µM; 130,000 compounds, 0.9% hits;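 active = inhibition above the mean plus 3 SD, with well images judged a real hit on visual review, cut at about 60% in these data, passing the limit was not always enough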
Hsp70 act: transcriptional activators of Hsp70; HeLa Hsp70 promoter luciferase reporter, luminescence; scaled: vehicle 0, proteasome-inhibitor control 100%; activation, % at 10 µM; 200,000 compounds, 0.04% hits; AID 1203;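 active = activation above the mean across all tested compounds plus 3 SD, cutoff set per campaign, cut at about 5.5% in these data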;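 also: 100% = MG132 at 30 µM as the positive control and 0% = DMSO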
Wee1 stabilizer: human Wee1 degradation inhibition, primary screen | 220,000 compounds, 1.2% hits | HeLa Luc-Wee1K328M stability, luciferase luminescence; 100% = proteasome inhibitor MG132 effect | AID 1321 | P30291 | reporter increase, % at 5 µM;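 active = activation above the mean of all tested compounds plus 3 SD, set per screening run, cut at about 8.8% in these data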;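 also: cells exposed to compound for 20 h before luminescence read; 0% = DMSO alone and 100% = MG132 at 30 µM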
Insulin prom up: MIN6 insulin promoter up-regulation. z-score at 5 µM. 190,000 compounds, 0.3% hits. MIN6 insulin promoter-GFP reporter, high-content imaging; stronger effect = higher value;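 active = z-score above 3 at 5 µM with at least 500 cells counted in the well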
RBBP9 inhibitor: human RBBP9 hydrolase inhibition; O75884; recombinant RBBP9, FP-Rh probe fluorescence polarization; inhibition, % at 7.94 µM; 220,000 compounds, 0.2% hits;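 active = inhibition above the campaign mean of all tested compounds plus 3 SD, cut at about 14% in these data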;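 also: plate controls were DMSO wells with RBBP9 for no effect and wells lacking RBBP9 protein for full effect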
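System: RBBP9 protein / Buffer or medium: Tris/NaCl buffer pH 8.0 with 0.1% Pluronic / Probe or stimulus: Serine-hydrolase probe FP-Rh, 375 nM pre-mixing / Dosing: 7.94 µM single dose, 0.794% DMSO / Times: enzyme-compound preincubation 30 min, then probe labeling 45 min, 25 °C / Technique: fluorescence polarization (mP), excitation 525 nm, emission 598 nm / Replication: singlicate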
Mdm2 ligase inh: blocks human Mdm2 ubiquitin ligase activity; cell-based MDM2 ubiquitination luciferase reporter, 2 h; 0 = plate control, 100 = twice control, blank-subtracted; signal enhancement, % at 5 µM; 210,000 compounds, 0.11% hits; AID 1230;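 active = signal enhancement of 30% or more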;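 also: luminescence tracks abundance of the self-degrading MDM2-luciferase fusion protein; higher signal means inhibition of MDM2 E3 ligase activity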
Target sequence (Q00987 whole entry, looked up, the tested form may be a part): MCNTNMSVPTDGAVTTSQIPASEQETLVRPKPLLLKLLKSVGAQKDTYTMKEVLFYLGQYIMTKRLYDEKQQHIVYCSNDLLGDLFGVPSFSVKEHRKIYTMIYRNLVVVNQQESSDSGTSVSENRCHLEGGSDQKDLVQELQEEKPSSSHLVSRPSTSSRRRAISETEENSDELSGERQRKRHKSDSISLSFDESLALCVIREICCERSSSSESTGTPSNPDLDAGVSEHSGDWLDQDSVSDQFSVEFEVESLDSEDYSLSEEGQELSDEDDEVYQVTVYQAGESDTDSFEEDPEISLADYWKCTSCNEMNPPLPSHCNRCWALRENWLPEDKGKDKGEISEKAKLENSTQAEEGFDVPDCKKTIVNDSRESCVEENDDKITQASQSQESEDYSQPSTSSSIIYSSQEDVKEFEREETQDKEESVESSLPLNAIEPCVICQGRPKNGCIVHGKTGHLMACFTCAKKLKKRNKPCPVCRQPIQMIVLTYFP
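System: stable MDM2–luciferase fusion reporter cells / Input: 2000 cells seeded into each well / Schedule: 4 h settle plus 2 h compound, 37 °C / Compound: single-point 5 µM / Buffer or medium: cells held in DMEM / Benchmarks: control and blank well means / Evaluation: percent signal gain over controls, blank-subtracted / Measured by: luciferase luminescence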
An asterisk follows results filed as active; x = not tested or not shown. Compounds with a hit are over-represented: about 2.2% of the library has one in this group of screens.

SMILES	Insulin prom inh	Hsp70 act	Wee1 stabilizer	Insulin prom up	RBBP9 inhibitor	Mdm2 ligase inh
CCC(C)(C)n1nnnc1CN(Cc1cc2cc(OC)c(OC)cc2[nH]c1=O)C1CCCC1	x	0	1	0.62	-2	-2
O=C(CCCN1C(=O)/C(=C\c2cccs2)SC1=S)NNC(=O)c1cccnc1	48	0	10*	-0.59	-4	-3
CC(=O)Nc1ccc(N2C(=O)c3ccc(C(=O)Nc4nnc(SCc5ccc(F)cc5)s4)cc3C2=O)cc1	x	0	0	-0.8	2	1
Cn1c(CN2CCCC2)nc2cc(NC(=O)COc3ccc(Cl)cc3)ccc21	11	0	0	0.05	6	5
CSc1nnc(-c2ccccc2)c(-c2ccccc2)n1	x	x	8.9*	-0.36	-8	-12
O=S(=O)(N/N=C/c1ccc(Cl)cc1)c1ccc(Cc2ncc(C(F)(F)F)cc2Cl)s1	49	0	4	0.17	-1	1
Cc1noc(C)c1C(=O)NC(C)C1CCCO1 (stereo not given)	89*	0	-1	0.16	-13	-26
O=C(NCc1cn2ccccc2n1)c1ccco1	x	0	-3	3.7*	-6	-14
CSc1ccc(NC(=O)c2cccnc2)cc1C#N	x	0	8.8*	-0.02	-4	-10
Cc1cc(-n2c(SCCC#N)nnc2-c2cccnc2)ccc1Cl	12	0	4	-0.08	-9	-10
COc1ccc(C(=O)Nc2ccc3c4c(cccc24)CC3)cc1	100*	0	-3	1.4	-3	-3
CCN(CC(=O)Nc1ccc(N2CCOCC2)cc1)Cc1nc2ccccc2c(=O)[nH]1	-69	0	-3	-0.41	-5	39*
CCOC(=O)CN1C(=O)CN(c2ccc(C)c(C)c2)C1=O	17	0	-2	0.15	-10	-8
CN(Cc1ccc(O)cc1)C1CCCCC1	92*	-1	1	-0.92	0	19
O=C(/C=C/c1ccc(F)cc1)Nc1nc2ccccc2[nH]1	-2	0	10*	0.1	0	-25
Cc1cc(/C=C2\SC(=S)NC2=O)c(C)n1-c1ccc(O)cc1	x	x	1	3.7*	-8	-45
O=C1c2ccccc2CN1CCSC(=S)N1CCOCC1	31	0	0	-0.6	-3	-19
O=C(NC1CCCCCC1)c1cccs1	-22	0	-1	x	-5	-4
O=C(CCSc1ccccc1)Nc1nnc(-c2cccs2)o1	x	0	9.5*	-0.09	2	-2
O=C(COc1ccc(Cl)cc1)NCc1nnc(SCC(=O)N2CCCC2)o1	-7	0	0	0.42	-7	-5
O=c1[nH]cc(I)cc1I	x	x	-3	-0.11	-12	-23
O=C1NCCn2ccc(=O)cc21	x	x	13*	-0.2	5	-9
O=C(O)C1CSC(c2ccccc2)N1C(=O)c1ccco1 (stereo not given)	74*	0	0	-0.61	-7	-4
CCC(CC)NC(=O)c1cccc(Br)c1	88*	0	-1	-0.44	4	-4
O=C(Nc1ccc(-c2cn3ccccc3n2)cc1)c1ccco1	-54	0	3	-0.03	-8	-36
SMILES	Insulin prom inh	Hsp70 act	Wee1 stabilizer	Insulin prom up	RBBP9 inhibitor	Mdm2 ligase inh
CCOc1ccc(CCNC(=O)c2cc3ccccn3n2)cc1OCC	x	0	-1	-0.53	-5	-27
COc1ccc(NS(=O)(=O)c2cc(OCC(N)=O)c(C)cc2Cl)cc1	35	0	2	-0.01	-8	12
COCc1cc(=O)[nH]c(Nc2nc3ccc(C)cc3o2)n1	72	0	8.9*	-0.34	-4	36*
COc1cc2c(cc1NC(=O)CN(C)Cc1cccc(OC)c1OC)oc1ccccc12	13	0	-1	-0.43	-7	-4
Cc1cccc(-n2c3nc(=O)[nH]c(=O)c-3cc3c(C)nn(-c4ccccc4)c32)c1	62*	0	-4	-0.37	-7	6
Cc1ccc2nc(-c3ccc(NC(=O)CSc4nccc(=O)[nH]4)cc3)sc2c1	18	0	3	-0.02	-7	-19
Clc1ccc2nc(N3CCCCC3)[nH]c2c1	87*	0	4	x	2	-38
O=C(Nc1ccc(Cl)c(Cl)c1)N(CCCN1CCOCC1)Cc1cccs1	x	0	0	-2.1	-9	-10
c1nc(NC2CCCCC2)c2[nH]cnc2n1	-21	0	1	-0.35	-3	0
Cc1cc(C)cc(N(C(=O)CNS(=O)(=O)c2ccccc2)C(C(=O)NCc2ccccc2)c2ccc(C)o2)c1 (stereo not given)	x	0	11*	x	-3	-9
COc1ccc(CCNC(=O)CSc2ncn[nH]2)cc1	86*	0	0	-0.19	1	-5
COc1ccc(N2CCN(c3ccc(N4C(=O)CC(C)C4=O)cc3[N+](=O)[O-])CC2)cc1 (stereo not given)	77*	0	4	0.05	-9	17
Nc1ncc(Br)cc1Br	x	0	-1	0.2	-8	-16
COc1ccc(OCCn2cc(/C(N)=N/O)c3ccccc32)cc1	-29	0	-1	3.1*	6	-15
CC(C)N1CCN(Cc2cccn2-c2ccccn2)CC1CCO (stereo not given)	x	0	3	-0.87	-1	-2
CCOc1ccc(NC(=O)C2CCC(C)(C(=O)O)C2(C)C)cc1 (stereo not given)	x	0	-1	3.6*	-1	1
Cc1noc(NS(=O)(=O)c2ccc(NC(=O)C(CC(C)C)N3C(=O)c4ccccc4C3=O)cc2)c1C (stereo not given)	x	x	-1	0.27	1	-11
COc1ccc(S(=O)(=O)N2CCCCCC2)cc1Br	x	0	1	-0.31	-9	-3
Cc1c(C(=O)Nc2ccc(F)cc2)c2ccccn2c1CCc1ccncc1	x	0	1	0.16	-1	-16
Cc1ccc(S(=O)(=O)N(C)C)cc1NC(=O)COC(=O)/C(=C/c1ccc(F)cc1)c1cccs1	64*	0	0	0.22	-18	-15
O=C(Cc1ccccc1[N+](=O)[O-])NCc1ccc(Cl)cc1Cl	x	0	9.4*	0.38	-7	-15
COC(=O)c1c(NC(C)=O)sc(C(=O)Nc2ccccc2)c1C	x	0	9.1*	0.2	2	12
